Test results: PMC5831081 (Biochemistry, 2017)
Residue numbers refer to the chain shown, from its start. “And” between values parts separate entries of the source, which are not always exact repeats. Equal values may be shown once.

How the values were obtained:
CYP2B4 I363V [1] = biological target: T1, CYP2B4 I363V (Oryctolagus cuniculus, UniProt P00178, H226Y/I363V); assay: NADPH-dependent 7-EFC O-deethylation kinetics; assay type: biochemical, rabbit
T1 sequence (P00178 with tags, fused parts or gaps H226Y/I363V limits assumed): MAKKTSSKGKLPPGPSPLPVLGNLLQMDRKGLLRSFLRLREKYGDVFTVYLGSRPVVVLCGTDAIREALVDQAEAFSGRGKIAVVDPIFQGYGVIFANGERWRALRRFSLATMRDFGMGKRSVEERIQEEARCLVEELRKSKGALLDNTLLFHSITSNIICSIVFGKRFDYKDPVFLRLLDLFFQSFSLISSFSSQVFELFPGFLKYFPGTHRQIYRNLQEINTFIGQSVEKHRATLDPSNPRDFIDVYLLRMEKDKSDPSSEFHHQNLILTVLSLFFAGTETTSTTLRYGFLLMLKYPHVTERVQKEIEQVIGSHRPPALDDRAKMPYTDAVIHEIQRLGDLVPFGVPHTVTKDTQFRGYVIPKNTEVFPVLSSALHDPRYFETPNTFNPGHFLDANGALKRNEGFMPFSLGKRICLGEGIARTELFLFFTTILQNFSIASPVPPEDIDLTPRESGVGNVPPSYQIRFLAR
Outline: (§1)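 Purified CYP2B was reconstituted with POR and cyt b5 (molar 1:4:2 or 1:4:0), 2.5–5 pmol CYP, in 100 µL HEPES pH 7.4 with 7-EFC at 37 °C. After 5 min preincubation, 1 mM NADPH was added. After 5 min, reactions were quenched with ice-cold acetonitrile and diluted into 0.1 M Tris pH 9.0. 7-HFC was measured by fluorescence (ex 410/em 510 nm) against a daily 0–50 µM 7-HFC standard curve.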

CYP2B1 = biological target: T2, CYP2B1 (Rattus norvegicus, UniProt P00176); assay: NADPH-dependent 7-EFC O-deethylation kinetics; assay type: biochemical
T2 sequence (P00176 1-491): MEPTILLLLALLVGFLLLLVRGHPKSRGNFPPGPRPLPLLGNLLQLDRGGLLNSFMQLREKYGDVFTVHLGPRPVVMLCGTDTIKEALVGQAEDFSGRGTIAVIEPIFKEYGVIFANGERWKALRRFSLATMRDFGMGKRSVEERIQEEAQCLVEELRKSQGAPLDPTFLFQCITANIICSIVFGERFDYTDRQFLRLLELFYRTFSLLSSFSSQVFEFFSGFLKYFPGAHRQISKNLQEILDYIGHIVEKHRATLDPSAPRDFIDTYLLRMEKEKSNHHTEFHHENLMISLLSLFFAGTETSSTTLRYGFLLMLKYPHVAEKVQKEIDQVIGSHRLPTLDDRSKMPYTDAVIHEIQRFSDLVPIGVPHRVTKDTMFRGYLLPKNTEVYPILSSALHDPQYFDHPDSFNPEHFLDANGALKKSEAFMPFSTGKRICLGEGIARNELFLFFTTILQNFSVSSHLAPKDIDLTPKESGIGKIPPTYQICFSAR
Outline: as §1

CYP2B6 [2] = biological target: T3, CYP2B6 (Homo sapiens, UniProt P20813, K262R/Y226H); assay: Cumene hydroperoxide; assay type: biochemical; details: for IC50: CuOOH-based IC50, CYP2B6
T3 sequence (P20813 with tags, fused parts or gaps Y226H/K262R): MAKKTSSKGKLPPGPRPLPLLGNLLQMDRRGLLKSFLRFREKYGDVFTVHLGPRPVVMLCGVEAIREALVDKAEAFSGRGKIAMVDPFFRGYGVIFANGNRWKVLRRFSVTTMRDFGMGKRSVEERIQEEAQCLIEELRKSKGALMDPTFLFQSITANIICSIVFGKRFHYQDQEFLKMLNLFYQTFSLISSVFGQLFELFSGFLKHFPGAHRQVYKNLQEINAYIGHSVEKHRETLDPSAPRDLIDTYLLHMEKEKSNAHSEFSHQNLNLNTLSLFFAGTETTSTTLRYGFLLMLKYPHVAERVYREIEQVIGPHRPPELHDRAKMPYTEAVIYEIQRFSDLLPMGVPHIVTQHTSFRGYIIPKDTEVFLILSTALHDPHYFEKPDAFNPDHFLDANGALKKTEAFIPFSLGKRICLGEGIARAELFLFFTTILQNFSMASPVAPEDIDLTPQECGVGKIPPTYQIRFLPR
Outline: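 Purified CYP2B6 was tested alone or with cyt b5 (CYP:cyt b5 1:2) in HEPES buffer at 37 °C, with 7-EFC near KM and varying test compound. Reactions started with 0.5 mM cumene hydroperoxide. For kinetics, 7-HFC formation was followed continuously in stirred 500 µL of 0–200 µM 7-EFC. Initial-slope rates were fitted to Michaelis–Menten. IC50 came from a four-parameter logistic fit. Mean ± SD, n=3.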

CYP2B4 [3] = biological target: T4, CYP2B4 (Oryctolagus cuniculus, UniProt P00178, H226Y); assay: NADPH oxidation assay; assay type: biochemical, rabbit; details: CYP:POR:cyt b5 1:4:2, 20 μM inhibitor, 37 °C
T4 sequence (P00178 with tags, fused parts or gaps H226Y): T1 sequence (P00178 with tags, fused parts or gaps H226Y/I363V limits assumed) with V344I
Outline: (§2)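 Purified CYP2B was reconstituted with POR and cyt b5 at CYP:POR:cyt b5 1:4:2, or 0:4:2 for the partner-only control. Mixtures contained ligand (20 µM unless stated) and 1% acetone in 300 µL. After 5 min preincubation at 37 °C, 0.2 mM NADPH was added. NADPH consumption was recorded kinetically as the A340 decrease (ε 6.22 mM-1 cm-1). Rates are nmol/min/nmol P450, mean ± SD of three independent experiments.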

POR:cyt b5 = POR:cyt b5 (Rattus norvegicus, UniProt P00173+P00388); assay: NADPH oxidation assay, redox partners only; assay type: biochemical; details: control POR:cyt b5=4:2 without CYP; 20 μM 4-CPI; 37 °C
Chain of POR:cyt b5 (P00388 whole entry): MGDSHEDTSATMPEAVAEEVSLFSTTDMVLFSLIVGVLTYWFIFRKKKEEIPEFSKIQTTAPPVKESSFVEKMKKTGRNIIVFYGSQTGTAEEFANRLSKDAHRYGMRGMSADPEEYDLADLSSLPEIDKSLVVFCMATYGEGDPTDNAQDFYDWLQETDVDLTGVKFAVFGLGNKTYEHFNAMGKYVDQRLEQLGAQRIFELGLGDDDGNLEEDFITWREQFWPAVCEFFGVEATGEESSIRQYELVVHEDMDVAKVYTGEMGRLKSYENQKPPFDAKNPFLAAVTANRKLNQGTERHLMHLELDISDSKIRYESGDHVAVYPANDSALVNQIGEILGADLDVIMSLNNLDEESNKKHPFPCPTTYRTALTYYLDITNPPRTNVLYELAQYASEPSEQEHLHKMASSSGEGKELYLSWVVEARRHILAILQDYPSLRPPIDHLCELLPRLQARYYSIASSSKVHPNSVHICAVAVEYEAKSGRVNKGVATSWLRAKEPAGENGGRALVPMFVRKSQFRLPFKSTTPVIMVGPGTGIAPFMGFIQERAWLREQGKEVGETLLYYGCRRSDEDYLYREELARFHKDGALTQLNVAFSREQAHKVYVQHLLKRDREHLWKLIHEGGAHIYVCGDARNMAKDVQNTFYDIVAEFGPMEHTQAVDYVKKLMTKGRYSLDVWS
Chain of POR:cyt b5 (P00173 whole entry): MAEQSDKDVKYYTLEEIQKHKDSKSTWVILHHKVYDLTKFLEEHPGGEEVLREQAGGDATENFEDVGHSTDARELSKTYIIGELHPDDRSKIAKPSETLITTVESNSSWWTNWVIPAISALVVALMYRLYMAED
Outline: as §2

CYP2B4 [4] = biological target: T4, CYP2B4; assay: NADPH-dependent 7-EFC O-deethylation enzyme inhibition assay; assay type: biochemical, rabbit; details: for mechanism of inhibition: CYP2B4, non-linear regression analysis
human CYP2B6 = assay: Spectral binding titration; details: CYP2B6 spectral titration, with vs without POR
CYP2B6 [5] = biological target: T3, CYP2B6; assay: Spectral binding titration; details: for Kd: KS
CYP2B6 L363V [6] = biological target: T5, CYP2B6 L363V (Homo sapiens, UniProt P20813, K262R/L363V/Y226H); assay: NADPH-dependent 7-EFC O-deethylation enzyme inhibition assay; assay type: biochemical
T5 sequence (P20813 with tags, fused parts or gaps Y226H/K262R/L363V limits assumed): T3 sequence (P20813 with tags, fused parts or gaps Y226H/K262R) with L344V

CYP2B6 [7] = biological target: T3, CYP2B6; assay: as above; assay type: biochemical; details: for mechanism of inhibition: CYP2B6, non-linear regression analysis; for IC50: NADPH-based IC50, CYP2B6
CYP2B6 [8] = biological target: T3, CYP2B6; assay: Incubation of POA with CYP2B6, UPLC-MS search for oxidative metabolites; assay type: in vitro ADME; details: POA incubated with CYP2B6, with or without NADPH
CYP2B4 I363V [9] = biological target: T1, CYP2B4 I363V; details: CYP2B4 I363V valine mutant
CYP2B6 L363V [10] = biological target: T5, CYP2B6 L363V; details: CYP2B6 L363V valine mutant
rat CYP2B1 = biological target: T6, rat CYP2B1 (Rattus norvegicus, UniProt P00176); assay: Spectral binding titration; details: spectral binding titrations
T6 sequence (P00176 1-491): T2 sequence (P00176 1-491)

rabbit CYP2B4 = biological target: T7, rabbit CYP2B4 (Oryctolagus cuniculus, UniProt P00178, A26S/E2A/G22K/H226Y/H23K/H27K/K25S/P24T/R29K); assay: Spectral binding titration; details: spectral binding titrations
T7 sequence (P00178 with tags, fused parts or gaps H226Y limits assumed): T1 sequence (P00178 with tags, fused parts or gaps H226Y/I363V limits assumed) with V344I

[11] = CYP2B6, with POR (1 μM CYP, 4 μM POR), HEPES buffer
[12] = CYP2B6, without POR, HEPES buffer
[13] = CYP2B6, without POR, sucrose buffer
[14] = KI, CYP2B6, CYP:POR:cyt b5 1:4:2, 0-200 μM 7-EFC, 37 °C
[15] = Ki,app (Cheng-Prusoff from IC50), CYP2B6, absence of cyt b5
[16] = Ki,app (Cheng-Prusoff from IC50), CYP2B6, presence of cyt b5

CCOc1ccc2c(C(F)(F)F)cc(=O)oc2c1 [7-EFC, 7-Ethoxy-4-(trifluoromethyl)coumarin, reference compound]
Michaelis constant for 7-EFC (CYP2B4 I363V [1]): ~ 120 μM | Michaelis constant for 7-EFC (CYP2B1): ~ 120 μM | kcat of 7-EFC O-deethylation (CYP2B6 [2]; CYP2B6 with CuOOH): 0.007 s⁻¹ | Km (CYP2B6 [2]; human, CYP2B6 enzyme with cumene hydroperoxide, pH 7.4): 56 µM

Clc1ccc(-c2c[nH]cn2)cc1 [4-CPI, 4-(4-chlorophenyl)imidazole, reference compound]
NADPH oxidation rate (CYP2B4 [3]): 10±1 nmol/min/nmolP450 | NADPH oxidation rate (POR:cyt b5): 12±1 nmol/min/nmolP450

Nc1ccc(Oc2cc(Cl)c(Cl)cc2Cl)cc1 [2′4′5′TCPOA, 4-(2′,4′,5′-trichlorophenoxy)aniline]
NADPH oxidation rate (CYP2B4 [3]): 20±1 nmol/min/nmolP450 | Ki (CYP2B4 [4]): 370 ± 40 nM | mechanism of inhibition (CYP2B4 [4]): competitive inhibitors | fold increase of KS (decrease in affinity) on including POR (human CYP2B6): 4-6 fold | fold increase of KS (decrease in affinity) on including POR (human CYP2B6; listed as 2′4′5′-TCPOA): 5.8 fold | Type-II (%) (CYP2B6 [5]; [11]): 17±3% | Type-II (%) (CYP2B6 [5]; [12]): 19±1% | Type-II (%) (CYP2B6 [5]; [13]): 9±1% | Kd (CYP2B6 [5]; [11]): 8100 ± 1700 nM | Kd (CYP2B6 [5]; [12]): 1400 ± 400 nM | Kd (CYP2B6 [5]; [13]): 700 ± 300 nM | Ki (CYP2B6 L363V [6]): 750 ± 100 nM | mechanism of inhibition (CYP2B6 [7]): competitive inhibitors | Ki (CYP2B6 [7]; [14]): 640 ± 80 nM | Ki (CYP2B6 [7]; [15]): 1800 nM | Ki (CYP2B6 [7]; [16]): 220 nM | IC50 (CYP2B6 [7]; CYP:POR (no cyt b5)): 3700 ± 300 nM | IC50 (CYP2B6 [7]; CYP:POR:cyt b5): 430 ± 40 nM

Nc1ccc(Oc2ccccc2)cc1 [POA, 4-(phenoxy)aniline]
NADPH oxidation rate (CYP2B4 [3]): 33±2 nmol/min/nmolP450 | Ki (CYP2B4 [4]): 1300 ± 650 nM | mechanism of inhibition (CYP2B4 [4]): competitive inhibitors | fold increase of KS (decrease in affinity) on including POR (human CYP2B6): 4.2 fold and 4-6 fold | Type-II (%) (CYP2B6 [5]; [11]): 9.2±3.3% | Type-II (%) (CYP2B6 [5]; [12]): 16±1% | Type-II (%) (CYP2B6 [5]; [13]): 26±1% | Kd (CYP2B6 [5]; [11]): 2800 ± 1400 nM | Kd (CYP2B6 [5]; [12]): 670 ± 360 nM | Kd (CYP2B6 [5]; [13]): 1200 ± 200 nM | CYP-mediated oxidative metabolites identified by UPLC-MS (CYP2B6 [8]): no potential CYP-mediated oxidative metabolites | Ki (CYP2B6 L363V [6]): 67000 ± 10000 nM | mechanism of inhibition (CYP2B6 L363V [6]; CYP2B6 L363V, non-linear regression analysis): non-competitive inhibitor | fold increase of IC50 by cyt b5 (CYP2B6 [7]; CYP2B6, NADPH-driven, with vs without cyt b5): 1.8 fold | mechanism of inhibition (CYP2B6 [7]): competitive inhibitors | Ki (CYP2B6 [7]; [14]): 13000 ± 1900 nM | Ki (CYP2B6 [7]; [15]): 7500 nM | Ki (CYP2B6 [7]; [16]): 13500 nM | IC50 (CYP2B6 [7]; CYP:POR (no cyt b5)): 15000 ± 1000 nM | IC50 (CYP2B6 [7]; CYP:POR:cyt b5): 27000 ± 5000 nM | IC50 (CYP2B6 [2]; CYP alone): 38000 ± 7000 nM | IC50 (CYP2B6 [2]; CYP:cyt b5): 44000 ± 14000 nM

Nc1ccc(Cc2ccc(Cl)cc2Cl)cc1 [2′4′DCBA, 4-[(2′,4′-dichlorophenyl)methyl]aniline]
relative affinity among the congeners (CYP2B4 I363V [9]): highest affinity | relative affinity among the ligands tested (CYP2B6 [5]; spectral binding titrations, CYP2B6): highest affinity | relative affinity among the congeners (CYP2B6 L363V [10]): highest affinity | relative affinity among the ligands tested (rat CYP2B1): highest affinity | relative affinity among the ligands tested (rabbit CYP2B4): highest affinity
